ChEMBL document CHEMBL1123034 (J Med Chem, 1985)

Experiments:
[1] = target: Neuronal acetylcholine receptor; assay type: tissue-based, Brain
[2] = target: T1, Neuronal acetylcholine receptor (Rattus norvegicus) (UniProt P04757+P09483+P12389+P12390+P12392+P43144+Q9JLB5+P12391+P43143+P20420+Q05941)
[3] = target: T1, Neuronal acetylcholine receptor (Rattus norvegicus); test: Compounds was evaluate for their ability to enhance (+/-)-[3H]nicotine binding at a dose range 10 E -10 - 10 E -5 M was reported; assay type: protein-complex assay
Method in brief: (§1)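 Whole-brain P2 fraction from female Sprague-Dawley rats (200–300 g), prepared at 4 °C, ~2 mg protein per tube. […] Nonspecific binding defined with 10^-2 M (-)-nicotine. Triplicates, usually four homogenates. Enhancement assessed by two-way ANOVA or pooled t-test.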

[4] = target: T1, Neuronal acetylcholine receptor (Rattus norvegicus); test: Compounds was evaluate for their ability to enhance (+/-)-[3H]nicotine binding at a dose range 10 E -12- 10 E -5 M was reported; assay type: protein-complex assay
Method in brief: as §1

[5] = target: T1, Neuronal acetylcholine receptor (Rattus norvegicus); remark: listed apart in the source
[6] = target: T1, Neuronal acetylcholine receptor (Rattus norvegicus); test: Compounds was evaluate for their ability to enhance (+/-)-[3H]nicotine binding at a dose range 10 E -10 - 10 E -7 M was reported; assay type: protein-complex assay
Method in brief: (§2)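 Bound ligand collected on poly-L-lysine-soaked glass-fibre filters, washed with cold Hepes and counted by liquid scintillation. Nonspecific binding defined with 10^-2 M (-)-nicotine. Triplicates, usually four homogenates. Enhancement tested by two-way ANOVA with linear/quadratic dose components, or pooled t-test.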

[7] = target: Neuronal acetylcholine receptor; test: Compounds was evaluated in vitro for ability to enhance and inhibit the binding of (+/-)-[3H]nicotine to the rat brain P2 fraction at binding site 1; 10e-10-10e-3
Method in brief: as §1

[8] = target: T1, Neuronal acetylcholine receptor (Rattus norvegicus); test: Compounds was evaluate for their ability to enhance (+/-)-[3H]nicotine binding at a dose range 10 E -10 - 10 E -6 M was reported; assay type: protein-complex assay
Method in brief: as §1

[9] = target: Neuronal acetylcholine receptor; test: Compound was evaluated for ability to enhance the binding of (+/-)-[3H]nicotine to the rat brain P2 fraction at binding site 1; assay type: tissue-based
Method in brief: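 Whole-brain P2 fraction from female Sprague-Dawley rats (200–300 g), prepared at 4 °C, ~2 mg protein per tube. Triplicates, usually four homogenates. Enhancement assessed by two-way ANOVA or pooled t-test.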

[10] = target: T1, Neuronal acetylcholine receptor (Rattus norvegicus); remark: listed apart in the source
[11] = target: T1, Neuronal acetylcholine receptor (Rattus norvegicus); remark: listed apart in the source
[12] = target: T1, Neuronal acetylcholine receptor (Rattus norvegicus); test: Compounds was evaluate for their ability to enhance (+/-)-[3H]nicotine binding at a dose range 2.5*10e-9-2.5*10e-5 M was reported; assay type: protein-complex assay
Method in brief: as §1

[13] = target: Neuronal acetylcholine receptor
[14] = target: T1, Neuronal acetylcholine receptor (Rattus norvegicus); remark: listed apart in the source
[15] = target: Neuronal acetylcholine receptor; assay type: tissue-based, Brain; remark: listed apart in the source
[16] = target: T1, Neuronal acetylcholine receptor (Rattus norvegicus); test: Compounds was evaluated for their ability to enhance (+/-)-[3H]nicotine binding at a dose range 10 E -9 - 10 E -6 M was reported; assay type: protein-complex assay
Method in brief: as §2

[17] = target: T1, Neuronal acetylcholine receptor (Rattus norvegicus); test: Compounds was evaluate for their ability to enhance (+/-)-[3H]nicotine binding at a dose range 10 E -8 - 10 E -4 M was reported; assay type: protein-complex assay
Method in brief: as §1

## OC1CCCNC1 (stereo not given)
[1]
  Kd: 820 µM
[2]
  Mean enhancement of binding: 8.6

## CN1CCCCC1
[1]
  Kd: 1200 µM
[3]
  Mean enhancement of binding: 10

## CN1[C@@H]2CC[C@H]1C[C@@H](OC(=O)C(CO)c1ccccc1)C2 (stereo not given in full)
[4]
  Mean enhancement of binding: 14.9

## CN1CCC[C@H]1c1cccnc1
[5]
  Mean enhancement of binding: 4.7

## c1ccncc1 [PYRIDINE]
[1]
  Kd: 3300 µM

## CN1CCC(O)CC1
[1]
  Kd: 3400 µM
[2]
  Mean enhancement of binding: 13

## CCCc1ccccn1
[1]
  Kd: 1.7 µM
[3]
  Mean enhancement of binding: 15.2

## Nc1ccccn1 [2-AMINOPYRIDINE]
[1]
  Kd: 200 µM
[6]
  Mean enhancement of binding: 12.4

## CCCC1CCCCN1 (stereo not given)
[1]
  Kd: 97 µM

## CC1CCCCN1 (stereo not given)
[7]
  Kd: < 0.0001 µM
[1]
  Kd: 3200 µM

## Nc1cccnc1
[1]
  Kd: 380 µM
[8]
  Mean enhancement of binding: 2.4

## Cc1cccnc1 [3-METHYLPYRIDINE]
[9]
  Kd: 1800 µM

## C[N+](C)(C)CCOC(N)=O
[10]
  Mean enhancement of binding: 15

## Cc1cccc(C)n1
[1]
  Kd: 10000 µM
[2]
  Mean enhancement of binding: 3.1

## CCc1cccnc1
[1]
  Kd: 9.5 µM
[8]
  Mean enhancement of binding: 5.4

## CN1CCCC1 [N-METHYL PYRROLIDINE (NMP)]
[1]
  Kd: 52 µM
[8]
  Mean enhancement of binding: 4.1

## CCc1ccncc1
[1]
  Kd: 87 µM

## CC1CCCNC1 (stereo not given)
[1]
  Kd: 890 µM
[2]
  Mean enhancement of binding: 5.2

## OC1CCNCC1
[1]
  Kd: 3000 µM
[2]
  Mean enhancement of binding: 4

## CN1[C@@H](CC(=O)c2ccccc2)CCC[C@H]1C[C@H](O)c1ccccc1
[11]
  Mean enhancement of binding: 18.2

## CNC1(C)C2CCC(C2)C1(C)C (stereo not given)
[12]
  Mean enhancement of binding: 16.4

## CN1C(=O)CCC1c1cccnc1 (stereo not given)
[1]
  Kd: 4700 µM
[9]
  Kd: 0.62 µM

## CCN1CCCCC1
[1]
  Kd: 3.3 µM
[8]
  Mean enhancement of binding: 23

## Cc1ccccn1
[1]
  Kd: 0.05 µM
[13]
  Kd: 64000 µM
[14]
  Mean enhancement of binding: 20.7

## C1CCNCC1 [PIPERIDINE]
[1]
  Kd: 0.12 µM
[15]
  Kd: 69 µM
[16]
  Mean enhancement of binding: 10.3

## CCc1ccccn1
[1]
  Kd: 100 µM
[8]
  Mean enhancement of binding: 10.9

## C1CCNC1 [PYRROLIDINE]
[8]
  Mean enhancement of binding: 4.5

## Oc1ccccn1
[1]
  Kd: 880 µM
[2]
  Mean enhancement of binding: 10

## CCC1CCCCN1 (stereo not given)
[1]
  Kd: 7900 µM

## Cc1ccncc1
[1]
  Kd: 2200 µM
[2]
  Mean enhancement of binding: 6.6

## ON1CCCCC1
[1]
  Kd: 6000 µM
[17]
  Mean enhancement of binding: 8.5

## CC1CCNCC1
[1]
  Kd: 3900 µM
[2]
  Mean enhancement of binding: 6.1
